# Reference: ChEMBL document CHEMBL5058577, “EUbOPEN Chemogenomics Library 2 (Multiplex)” (2022)
# System: Fibroblast
# Assay: Multiplex assay against human fibroblast
# Assay type: toxicity, cell-based
# How it was run: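 Hoechst33342, BioTracker Green Microtubule Cytoskeleton Dye, MitoTracker Red and Annexin V Alexa Fluor 680 were added to live cells at seeding, and imaging on a CQ1 microscope at 37°C and 5% CO2 followed compound addition. Gating by CellPathfinder machine learning separated cells into Hoechst high-intensity objects or normal cells, then normal cells into healthy, pyknosed or fragmented nuclei, then pyknosed cells into mitotic or apoptotic. Per cents of healthy-nucleus cells are reported for the tubulin, mitochondrial-mass and membrane-permeability phenotypes.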
# [1] = 12 h, 1 µM, compound concentration 1 uM, replicate 1
# [2] = 12 h, 1 µM, compound concentration 1 uM, replicate 2
# [3] = 12 h, 10 µM, compound concentration 10 uM, replicate 1
# [4] = 12 h, 10 µM, compound concentration 10 uM, replicate 2
# [5] = 24 h, 1 µM, compound concentration 1 uM, replicate 1
# [6] = 24 h, 1 µM, compound concentration 1 uM, replicate 2
# [7] = 24 h, 10 µM, compound concentration 10 uM, replicate 1
# [8] = 24 h, 10 µM, compound concentration 10 uM, replicate 2
# [9] = 48 h, 1 µM, compound concentration 1 uM, replicate 1
# [10] = 48 h, 1 µM, compound concentration 1 uM, replicate 2
# [11] = 48 h, 10 µM, compound concentration 10 uM, replicate 1
# [12] = 48 h, 10 µM, compound concentration 10 uM, replicate 2
compound,measurement,setting,value
O=C(NCC(=O)N1CC[C@H](N[C@H]2CC[C@@](O)(c3ccc(-c4ncccn4)cn3)CC2)C1)c1cccc(C(F)(F)F)c1 [PF-4136309],Population Apoptotic (%),[1],53%
same,Population Fragmented Nuclei (%),[1],13%
same,Population Healthy Nuclei (%),[1],63%
same,Population Hoechst High Intensity Objects (%),[1],2%
same,Population Membrane Permeable-Phenotype (%),[1],1%
same,Population Mitochondria Different-Phenotype (%),[1],4%
same,Population Mitotic Cells (%),[1],46%
same,Population Normal (%),[1],97%
same,Population Pyknosed Nuclei (%),[1],23%
same,Population Tubulin-Different-Phenotype (%),[1],28%
same,Total Cell Count,[1],142
same,Population Apoptotic (%),[2],22%
same,Population Fragmented Nuclei (%),[2],25%
same,Population Healthy Nuclei (%),[2],52%
same,Population Hoechst High Intensity Objects (%),[2],5%
same,Population Membrane Permeable-Phenotype (%),[2],13%
same,Population Mitochondria Different-Phenotype (%),[2],7%
same,Population Mitotic Cells (%),[2],77%
same,Population Normal (%),[2],94%
same,Population Pyknosed Nuclei (%),[2],21%
same,Population Tubulin-Different-Phenotype (%),[2],60%
same,Total Cell Count,[2],152
same,Population Apoptotic (%),[3],60%
same,Population Fragmented Nuclei (%),[3],18%
same,Population Healthy Nuclei (%),[3],69%
same,Population Hoechst High Intensity Objects (%),[3],2%
same,Population Membrane Permeable-Phenotype (%),[3],0%
same,Population Mitochondria Different-Phenotype (%),[3],11%
same,Population Mitotic Cells (%),[3],40%
same,Population Normal (%),[3],97%
same,Population Pyknosed Nuclei (%),[3],12%
same,Population Tubulin-Different-Phenotype (%),[3],46%
same,Total Cell Count,[3],210
same,Population Apoptotic (%),[4],25%
same,Population Fragmented Nuclei (%),[4],24%
same,Population Healthy Nuclei (%),[4],52%
same,Population Hoechst High Intensity Objects (%),[4],5%
same,Population Membrane Permeable-Phenotype (%),[4],4%
same,Population Mitochondria Different-Phenotype (%),[4],6%
same,Population Mitotic Cells (%),[4],75%
same,Population Normal (%),[4],94%
same,Population Pyknosed Nuclei (%),[4],23%
same,Population Tubulin-Different-Phenotype (%),[4],44%
same,Total Cell Count,[4],128
same,Population Apoptotic (%),[5],61%
same,Population Fragmented Nuclei (%),[5],14%
same,Population Healthy Nuclei (%),[5],60%
same,Population Hoechst High Intensity Objects (%),[5],2%
same,Population Membrane Permeable-Phenotype (%),[5],1%
same,Population Mitochondria Different-Phenotype (%),[5],4%
same,Population Mitotic Cells (%),[5],38%
same,Population Normal (%),[5],97%
same,Population Pyknosed Nuclei (%),[5],25%
same,Population Tubulin-Different-Phenotype (%),[5],32%
same,Total Cell Count,[5],139
same,Population Apoptotic (%),[6],45%
same,Population Fragmented Nuclei (%),[6],33%
same,Population Healthy Nuclei (%),[6],52%
same,Population Hoechst High Intensity Objects (%),[6],4%
same,Population Membrane Permeable-Phenotype (%),[6],16%
same,Population Mitochondria Different-Phenotype (%),[6],1%
same,Population Mitotic Cells (%),[6],55%
same,Population Normal (%),[6],95%
same,Population Pyknosed Nuclei (%),[6],14%
same,Population Tubulin-Different-Phenotype (%),[6],52%
same,Total Cell Count,[6],148
same,Population Apoptotic (%),[7],36%
same,Population Fragmented Nuclei (%),[7],15%
same,Population Healthy Nuclei (%),[7],72%
same,Population Hoechst High Intensity Objects (%),[7],3%
same,Population Membrane Permeable-Phenotype (%),[7],0%
same,Population Mitochondria Different-Phenotype (%),[7],10%
same,Population Mitotic Cells (%),[7],63%
same,Population Normal (%),[7],96%
same,Population Pyknosed Nuclei (%),[7],11%
same,Population Tubulin-Different-Phenotype (%),[7],34%
same,Total Cell Count,[7],203
same,Population Apoptotic (%),[8],30%
same,Population Fragmented Nuclei (%),[8],29%
same,Population Healthy Nuclei (%),[8],48%
same,Population Hoechst High Intensity Objects (%),[8],2%
same,Population Membrane Permeable-Phenotype (%),[8],6%
same,Population Mitochondria Different-Phenotype (%),[8],4%
same,Population Mitotic Cells (%),[8],70%
same,Population Normal (%),[8],97%
same,Population Pyknosed Nuclei (%),[8],22%
same,Population Tubulin-Different-Phenotype (%),[8],52%
same,Total Cell Count,[8],139
same,Population Apoptotic (%),[9],58%
same,Population Fragmented Nuclei (%),[9],26%
same,Population Healthy Nuclei (%),[9],49%
same,Population Hoechst High Intensity Objects (%),[9],2%
same,Population Membrane Permeable-Phenotype (%),[9],2%
same,Population Mitochondria Different-Phenotype (%),[9],2%
same,Population Mitotic Cells (%),[9],41%
same,Population Normal (%),[9],97%
same,Population Pyknosed Nuclei (%),[9],24%
same,Population Tubulin-Different-Phenotype (%),[9],27%
same,Total Cell Count,[9],149
same,Population Apoptotic (%),[10],50%
same,Population Fragmented Nuclei (%),[10],36%
same,Population Hoechst High Intensity Objects (%),[10],4%
same,Population Membrane Permeable-Phenotype (%),[10],7%
same,Population Mitochondria Different-Phenotype (%),[10],4%
same,Population Mitotic Cells (%),[10],50%
same,Population Normal (%),[10],95%
same,Population Pyknosed Nuclei (%),[10],13%
same,Population Tubulin-Different-Phenotype (%),[10],46%
same,Total Cell Count,[10],137
same,Population Apoptotic (%),[11],47%
same,Population Fragmented Nuclei (%),[11],18%
same,Population Healthy Nuclei (%),[11],72%
same,Population Hoechst High Intensity Objects (%),[11],6%
same,Population Membrane Permeable-Phenotype (%),[11],0%
same,Population Mitochondria Different-Phenotype (%),[11],15%
same,Population Mitotic Cells (%),[11],52%
same,Population Normal (%),[11],93%
same,Population Pyknosed Nuclei (%),[11],9%
same,Population Tubulin-Different-Phenotype (%),[11],47%
same,Total Cell Count,[11],195
same,Population Apoptotic (%),[12],63%
same,Population Fragmented Nuclei (%),[12],31%
same,Population Healthy Nuclei (%),[12],52%
same,Population Membrane Permeable-Phenotype (%),[12],6%
same,Population Mitochondria Different-Phenotype (%),[12],6%
same,Population Mitotic Cells (%),[12],36%
same,Population Pyknosed Nuclei (%),[12],15%
same,Population Tubulin-Different-Phenotype (%),[12],54%
same,Total Cell Count,[12],129
